Compound activity deposited in PubChem by Johns Hopkins Ion Channel Center.
Shown are actives, neighbours in structure and some others; about 3.5% of the full set was active somewhere.
RGS4 pot: RGS4 potentiators or activators, primary screen, cell-based, HEK293 M3R inducible RGS4, calcium flux. carbachol calcium flux Fluo4; active compounds read low. B-score at 10 µM. 310,000 tested, 0.92% active;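 active = B-score of the integrated calcium signal more than 4 SD below the library mean, with starting fluorescence not abnormally high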;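 note: negative B-score means reduced calcium response which marks RGS4 activation or potentiation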
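Reagent: ECmax carbachol challenge; Test system: M3R-expressing HEK293 line, RGS4 induced by doxycycline; Schedule: overnight RGS4 induction, 30 min dye load 37 °C, 20 min compound RT; Detection: calcium dye Fluo4 fluorescence; Read-out: Agonist-evoked peak-minus-minimum fluorescence over baseline, integrated ratio, B score.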
RGS4 inh: RGS4 inhibitors, primary screen, cell-based, HEK293 M3R inducible RGS4, calcium flux | 310,000 tested, 0.45% active | Fluo-4 calcium flux; active compounds read high; triggered by carbachol at its EC20 | B-score at 10 µM | AID 463165, 2010;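 active = B-score, a plate-corrected calcium signal, over three deviations above library mean, with baseline fluorescence within five deviations of library mean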;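 note: RGS4 expression induced by doxycycline in cells with stable M3 receptor; B-score is computed from the integrated fluorescence ratio over baseline after carbachol; higher B-score means a larger calcium signal and so more RGS4 inhibition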
Target sequence (P49798 whole entry, looked up): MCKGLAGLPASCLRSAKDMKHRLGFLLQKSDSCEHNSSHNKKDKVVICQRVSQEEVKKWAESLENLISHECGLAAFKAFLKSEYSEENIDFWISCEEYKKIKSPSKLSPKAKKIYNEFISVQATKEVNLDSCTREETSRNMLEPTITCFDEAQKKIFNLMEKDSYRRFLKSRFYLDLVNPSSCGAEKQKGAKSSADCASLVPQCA
MrgX1 allo act: positive allosteric modulators of MrgX1, primary screen, HEK293 cells, Fluo-4 calcium flux; FDSS; active compounds read high; B-score at 10 µM; AID 588675, 2011; Mas-related G-protein coupled receptor member X1 (Homo sapiens), Q96LB2; 310,000 tested, 0.63% active;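 active = plate-corrected calcium response at least 3 library SD above typical, normal starting fluorescence, not activating the receptor alone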;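 note: compound read alongside a low EC10 to EC30 dose of BAM8-22 agonist; peak minus trough fluorescence over baseline measured at the second addition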
Target sequence (Q96LB2 whole entry, looked up): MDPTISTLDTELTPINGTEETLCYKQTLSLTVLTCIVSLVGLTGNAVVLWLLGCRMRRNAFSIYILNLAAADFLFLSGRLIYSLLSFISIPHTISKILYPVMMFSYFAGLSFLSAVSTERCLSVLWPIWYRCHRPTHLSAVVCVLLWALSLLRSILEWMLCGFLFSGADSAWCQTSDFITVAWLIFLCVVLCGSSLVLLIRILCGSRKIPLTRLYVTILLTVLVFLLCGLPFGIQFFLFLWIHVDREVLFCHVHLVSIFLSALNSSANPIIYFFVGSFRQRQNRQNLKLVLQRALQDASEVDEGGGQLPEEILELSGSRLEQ
MrgX1 agonist: agonists of human MrgX1 receptor, primary screen, HEK293 cells, Fluo-4 calcium flux; 310,000 tested, 0.44% active; Fluo-4 calcium fluorescence, agonist mode; active compounds read high; B-score at 10 µM; Mas-related G-protein coupled receptor member X1 (Homo sapiens), Q96LB2;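 active = calcium response B-score plate-corrected fluorescence ratio at least 3 library SD, with starting fluorescence B-score inside 5 SD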
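Material: MrgX1-expressing HEK293 cells; input: 15,000 cells per well; doses: test compound given as first of three sequential additions; schedule: overnight plating before 1 h dye loading; technique: Fluo-4 NW calcium-flux fluorescence, kinetic read; evaluation: baseline-normalised fluorescence change ratio, B-scored; control set: plate-wise positive and negative controls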
MrgX1 antagonist: antagonists of human MrgX1 receptor, primary screen, HEK293 cells, Fluo-4 calcium flux; B-score at 10 µM; BAM8-22 antagonism; active compounds read low; 310,000 tested, 1.3% active; Mas-related G-protein coupled receptor member X1 (Homo sapiens), Q96LB2;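 active = calcium-response B-score plate-corrected more than 3 library SD below zero, starting fluorescence within 5 deviations, no agonist response on first addition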;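 note: peak minus trough fluorescence over baseline after final BAM8-22 challenge near maximal dose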
RGS4 block valid: enhanced carbachol calcium response, M3R/RGS4 cells, RGS4 inhibitor project, cell-based, validation screen, HEK293 M3R/RGS4, calcium flux | calcium response, % at 10 µM | 1,700 tested, 65% active | AID 492999, 2010 | carbachol calcium Fluo-4 fluorescence; carbachol added at its EC20; 0 = buffer wells, 100 = carbachol control | shares compounds with RGS4 inh;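 active = duplicate-averaged calcium response above the buffer-only control mean plus 5 SD of those controls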;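 note: integrated fluorescence ratio F max minus min over baseline F0; higher response in RGS4-induced cells means RGS4 inhibition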
RGS4 uninduced: carbachol calcium response in non-induced M3R cells, confirmation, counter-screen for RGS4 inhibitor project, cell-based, HEK293 M3R; shares compounds with RGS4 inh; carbachol calcium Fluo-4; submaximal (EC20) carbachol stimulus; buffer wells 0%, carbachol control wells 100%; activity (percent), % at 10 µM; 1,900 tested, 20% active; AID 493000, 2010; call rule not given here;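 note: RGS4 induction absent so cells express M3R without RGS4; higher means more calcium signal and flags a non-specific hit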
M3R basal Ca ctr: second RGS4 inhibitor counter-screen in uninduced cells lacking carbachol; HEK293 M3R/RGS4 non-induced, Fluo-4 calcium, no carbachol; normalised: buffer wells 0%, carbachol wells 100%; AID 493001; 1,900 tested, 22% active; calcium response (agonist-mode artifact), % at 10 µM; shares compounds with RGS4 inh;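 active = duplicate-averaged calcium rise in uninduced cells above buffer wells' mean plus 5 SD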
* = called active by the depositor; i = inactive; x = no result given.

SMILES | RGS4 pot | RGS4 inh | MrgX1 allo act | MrgX1 agonist | MrgX1 antagonist | RGS4 block valid | RGS4 uninduced | M3R basal Ca ctr
O=c1c2ccccc2nc2c3ccccc3c(NCc3ccco3)nn12 | i | 4.9* | i | i | i | i | i | i
CCOC(=O)C1CCN(Cc2cc(=O)oc3cc(C)c(Cl)cc23)CC1 | i | 9.3* | i | i | i | 5.0%* | i | i
COc1ccc(CCNC(=O)c2ccccc2Cl)cc1OC | i | i | i | i | i | x | x | x
Cc1ncc(CO)c(/C=N/NC(=O)c2ccc(O)cc2)c1O | i | i | i | i | i | x | i | 8.0%*
Cc1noc(NS(=O)(=O)c2ccc(N/C=C\C(=O)c3ccccc3)cc2)c1C | i | i | i | i | i | x | i | i
COc1ccc(NC(=O)c2ccc(NC(=O)c3cccs3)cc2)cc1 | i | i | i | i | i | x | x | x
COC(=O)CCC(=O)Nc1sc(Cc2ccccc2)c(C)c1C(N)=O | i | i | i | i | i | x | x | x
Cc1nn(-c2ccccc2)c(C)c1/C=N/NC(=O)CSc1nc2ccccc2c(=O)n1-c1ccc(Br)cc1 | i | i | i | i | i | x | x | x
COc1ccc(/C=C2\CCCC3C2=NN(C(=O)CSc2ncn[nH]2)C3c2ccc(OC)cc2)cc1 (stereo not drawn) | i | i | i | i | i | x | i | i
CCCCN1C2=C(C(=O)CC(C)(C)C2)C(c2ccccc2)C2=C1c1ccccc1C2=O (stereo not drawn) | i | i | i | i | i | x | x | x
C=C(C)COc1ccc(-c2nc(N)ncc2Oc2ccccc2OC)c(O)c1 | x | x | i | i | i | x | x | x
O=C(Nc1ccc2c(c1)OCCO2)c1cc(-c2ccccn2)nc2ccc(Br)cc12 | i | i | i | i | i | x | x | x
Cc1ccc(C(=O)N/C(=C\c2cccc([N+](=O)[O-])c2)C(=O)Nc2cccc(C(=O)O)c2)cc1 | i | i | i | i | i | x | x | x
O=C(Cc1ccc(F)cc1)NCCS(=O)(=O)N1CCN(c2cccc(Cl)c2)CC1 | i | i | i | i | i | x | x | x
COc1cccc(-c2nc(C=O)cs2)c1 | i | 5* | i | i | i | 5.0%* | i | i
C=CCn1c(C(O)c2ccccc2)nc2ccccc21 (stereo not drawn) | i | i | i | i | i | x | x | x
COc1ccccc1N1CCN(C(=O)CNC(=O)Cn2cnc3sc(C)c(C)c3c2=O)CC1 | i | i | i | i | i | x | x | x
COc1ccc(OC)c(CN2CCN(Cc3cc(=O)oc4cc(O)ccc34)CC2)c1 | i | i | i | i | i | x | x | x
CCS(=O)(=O)N1CCN(c2ccc(S(=O)(=O)N3CCOCC3)cc2)CC1 | i | i | i | i | i | x | x | x
COC(=O)CCCC(=O)N1CCCC(CCC(=O)NCc2ccc(F)c(F)c2)C1 (stereo not drawn) | i | i | i | i | i | x | x | x
O=C(O)CCCN1C(=O)/C(=C\c2ccc(-c3nc4ccccc4s3)o2)SC1=S | -7.9* | 21* | i | i | -8* | 14%* | i | 126%*
CCOc1ccc2nc(NCCNC(=O)C3CC3)c(C)cc2c1 | i | i | i | i | i | x | x | x
Cc1ccc(C(=O)N/C(=C\c2ccco2)C(=O)NCc2cccnc2)cc1 | i | i | i | i | i | x | x | x
COC(=O)c1cc(=O)n(Cc2ccco2)c(=Nc2ccc(F)c(Cl)c2)s1 | i | i | i | i | i | x | i | i
COC(=O)CCC(=O)Nc1sc(C)c(C)c1C(N)=O | i | i | i | i | i | x | x | x
SMILES | RGS4 pot | RGS4 inh | MrgX1 allo act | MrgX1 agonist | MrgX1 antagonist | RGS4 block valid | RGS4 uninduced | M3R basal Ca ctr
CCCn1c(C(C)Nc2nc(-c3ccc(Cl)c([N+](=O)[O-])c3)cs2)nc2ccccc21 (stereo not drawn) | i | 8* | i | i | i | 16%* | i | i
COc1cc(C(C[N+](=O)[O-])c2c(N)n(C)c(=O)n(C)c2=O)ccc1O (stereo not drawn) | i | 5.2* | i | i | i | 20%* | i | 8.0%*
CC(=O)Nc1ccc(Nc2cc(C)nc3c(-c4ccccc4)c(C)nn23)cc1 | i | 8.6* | i | i | i | 13%* | i | i
Cc1ccccc1N(CC(=O)NCc1ccco1)C(=O)CNS(=O)(=O)c1ccc(F)cc1 | i | i | i | i | i | i | i | i
O=C(CC1C(=O)NCCN1C(=O)Nc1ccc(Cl)cc1)Nc1ccc(F)cc1 (stereo not drawn) | i | 5.6* | i | i | i | 23%* | 37%* | 12%*
CN/C(=C/[N+](=O)[O-])NCCSCc1csc(CN(C)C)n1 | x | x | i | i | i | x | x | x
CCc1nnc(NC(=O)c2cc(-c3cccnc3)nc3ccccc23)s1 | i | i | i | i | i | x | i | i
O=c1oc2ccccc2c(O)c1/C=C1\C=Nc2ccccc21 | i | 22* | i | i | i | 66%* | i | 48%*
COc1ccc(C(=O)c2sc(Nc3ccccc3)nc2N)cc1 | i | i | i | i | i | i | i | i
O=C1/C(=C/c2ccncc2)CCC/C1=C\c1ccncc1 | i | 24* | x | x | x | 107%* | i | i
CN(C)CCCN1C(=O)C2CCc3[nH]c4ccccc4c3C2C1=O (stereo not drawn) | i | i | i | i | i | x | x | x
O=C(NCC1CCCO1)c1sc(=S)n2c1[nH]c(=O)c1ccc(C(=O)N3CCCCC3)cc12 (stereo not drawn) | i | i | i | i | i | x | x | x
N#C/C(=C/c1ccc(O)c(O)c1)C(=O)NCc1ccc(Cl)cc1 | i | 7.6* | 13* | i | i | i | i | i
COC(=O)C1CCN(Cc2cc(=O)oc3cc(OC)ccc23)CC1 | i | 4.8* | i | i | i | 21%* | i | i
O=C(NNC(=S)Nc1ccc(Cl)cc1Cl)c1ccc(N2CCOCC2)c([N+](=O)[O-])c1 | i | 5.2* | i | i | i | 9.5%* | 34%* | i
